pKi: −log10 of the molar value.
How the values were obtained:
[1] = molecular target: T1, 5-hydroxytryptamine receptor 1A (Rattus norvegicus, UniProt P19327); assay: Displacement of [3H]8-OH-DPAT from rat brain 5HT1A receptor
T1 sequence (P19327 whole entry): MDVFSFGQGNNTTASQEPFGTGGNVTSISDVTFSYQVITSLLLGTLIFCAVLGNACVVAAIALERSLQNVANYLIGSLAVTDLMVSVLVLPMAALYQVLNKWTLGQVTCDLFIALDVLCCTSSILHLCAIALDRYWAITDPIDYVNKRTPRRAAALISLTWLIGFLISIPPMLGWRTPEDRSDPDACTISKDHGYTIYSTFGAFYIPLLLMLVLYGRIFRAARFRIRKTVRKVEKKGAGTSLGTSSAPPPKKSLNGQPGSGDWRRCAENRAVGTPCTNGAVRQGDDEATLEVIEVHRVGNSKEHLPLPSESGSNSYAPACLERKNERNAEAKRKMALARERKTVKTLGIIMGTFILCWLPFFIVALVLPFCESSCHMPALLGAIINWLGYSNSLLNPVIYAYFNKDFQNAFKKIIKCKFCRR
Outline: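 Rat hippocampal membranes; 1 nM [3H]-8-OH-DPAT; nonspecific binding with 10 μM 5-HT; 8–10 competitor concentrations in triplicate, ≥3 experiments; GF/B filtration, ice-cold buffer washes, scintillation counting; Ki by nonlinear regression with Cheng–Prusoff.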

[2] = molecular target: 5-hydroxytryptamine receptor 2A (Rattus norvegicus, UniProt P14842); assay: Displacement of [3H]ketanserin from rat brain 5HT2A receptor
Outline: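 Rat brain membranes; 0.6 nM [3H]-ketanserin; nonspecific binding with 1 μM methysergide; 8–10 competitor concentrations in triplicate, ≥3 experiments; GF/B filtration, scintillation counting; Ki via Cheng–Prusoff.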

[3] = molecular target: 5-hydroxytryptamine receptor 7 (Rattus norvegicus, UniProt P32305); assay: Displacement of [3H]5CT from 5HT7 receptor in Wistar rat hyphalamic membrane; format: cell membranes
[4] = system: Mus musculus; assay: Antidepressant activity in Swiss Albino mouse assessed as immobility time during final 4 mins of 6 mins session at 10 mg/kg, ip administered 30 mins before the test in forced-swimming test; format: functional; conditions: route intraperitoneal
Outline: (§1)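 Male Albino Swiss mice (24-28 g), ip in 1% aqueous Tween 80 suspension (10 mL/kg), 30 min pretest; single glass cylinder (25 cm high, 10 cm diameter), 6 cm water at 23–25 °C for 6 min; immobility (floating, minimal head-keeping movements) timed over final 4 min; n = 9-10/group; mean ± SEM.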

[5] = system: Mus musculus; assay: Antidepressant activity in Swiss Albino mouse assessed as immobility time during final 4 mins of 6 mins session at 20 mg/kg, ip administered 30 mins before the test in forced-swimming test; format: functional; conditions: route intraperitoneal; outline: as §1
[6] = system: Mus musculus; assay: Antidepressant activity in Swiss Albino mouse assessed as immobility time during final 4 mins of 6 mins session at 30 mg/kg, ip administered 30 mins before the test in forced-swimming test; format: functional; conditions: route intraperitoneal
[7] = system: Mus musculus; assay: Locomotor activity in Swiss Albino mouse assessed as number of crossings in 6 mins at 10 mg/kg, ip administered 30 mins before the test; format: functional; conditions: route intraperitoneal
Outline: (§2)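 Male Albino Swiss mice dosed ip 30 min before test (compound in 1% Tween 80; imipramine in distilled water); individual cages with IR beam sensors, consecutive beam breaks scored as ambulatory counts during first 6 min and over a 30-min session; n = 10/group; mean ± SEM.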

[8] = system: Mus musculus; assay: Locomotor activity in Swiss Albino mouse assessed as number of crossings in 6 mins at 20 mg/kg, ip administered 30 mins before the test; format: functional; conditions: route intraperitoneal; outline: as §2
[9] = system: Mus musculus; assay: Locomotor activity in Swiss Albino mouse assessed as number of crossings in 6 mins at 30 mg/kg, ip administered 30 mins before the test; format: functional; conditions: route intraperitoneal; outline: as §2
[10] = system: Mus musculus; assay: Locomotor activity in Swiss Albino mouse assessed as number of crossings in 30 mins at 10 mg/kg, ip administered 30 mins before the test; format: functional; conditions: route intraperitoneal; outline: as §2
[11] = system: Mus musculus; assay: Locomotor activity in Swiss Albino mouse assessed as number of crossings in 30 mins at 30 mg/kg, ip administered 30 mins before the test; format: functional; conditions: route intraperitoneal; outline: as §2

5-hydroxytryptamine receptor 7, sequence (P32305 whole entry): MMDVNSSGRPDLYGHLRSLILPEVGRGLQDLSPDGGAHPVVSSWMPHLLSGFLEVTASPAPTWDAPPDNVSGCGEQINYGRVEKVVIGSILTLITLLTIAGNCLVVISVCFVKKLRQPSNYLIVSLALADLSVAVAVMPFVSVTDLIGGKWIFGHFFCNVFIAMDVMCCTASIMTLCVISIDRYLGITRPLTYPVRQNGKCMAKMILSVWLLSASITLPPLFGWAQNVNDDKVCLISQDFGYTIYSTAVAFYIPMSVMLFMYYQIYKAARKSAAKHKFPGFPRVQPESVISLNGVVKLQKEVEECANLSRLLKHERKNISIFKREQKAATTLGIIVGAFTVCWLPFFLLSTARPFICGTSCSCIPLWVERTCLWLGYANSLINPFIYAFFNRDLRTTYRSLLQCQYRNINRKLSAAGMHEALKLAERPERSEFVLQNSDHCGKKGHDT
5-hydroxytryptamine receptor 2A, sequence (P14842 whole entry): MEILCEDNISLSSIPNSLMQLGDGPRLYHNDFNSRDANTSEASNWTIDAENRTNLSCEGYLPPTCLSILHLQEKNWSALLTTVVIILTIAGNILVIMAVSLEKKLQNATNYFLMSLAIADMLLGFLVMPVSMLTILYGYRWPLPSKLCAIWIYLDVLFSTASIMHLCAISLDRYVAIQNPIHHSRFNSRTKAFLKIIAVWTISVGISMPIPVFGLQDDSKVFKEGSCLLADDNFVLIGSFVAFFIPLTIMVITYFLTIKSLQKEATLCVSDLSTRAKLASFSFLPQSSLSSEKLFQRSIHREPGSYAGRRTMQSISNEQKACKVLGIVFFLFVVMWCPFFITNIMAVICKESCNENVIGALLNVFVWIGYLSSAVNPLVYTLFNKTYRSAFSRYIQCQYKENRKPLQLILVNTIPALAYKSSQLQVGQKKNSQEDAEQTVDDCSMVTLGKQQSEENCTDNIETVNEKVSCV

SMILES | pKi [1] | pKi [2] | pKi [3] | further results
CCCOc1nc2c(c(=O)n(C)c(=O)n2C)n1CCCN1CCN(c2ccccc2)CC1 | 6.10 | 7.29 | 6.01 | –
CCCOc1nc2c(c(=O)n(C)c(=O)n2C)n1CCCN1CCc2ccccc2C1 | 6.00 | 5.58 | 5.36 | –
CCOc1nc2c(c(=O)n(C)c(=O)n2C)n1CCCN1CCN(c2ccccc2)CC1 | 5.89 | 6.75 | 6.32 | –
Cn1c(=O)c2c([nH]c(=O)n2CCCN2CCN(c3cccc(Cl)c3)CC2)n(C)c1=O | 5.95 | 7.24 | 5.73 | –
CN(C)CCCN1c2ccccc2CCc2ccccc21 [IMIPRAMINE] | – | – | – | Activity [4]: 149.1 s; Activity [5]: 107.8 s; Activity [6]: 76.4 s; Activity [7]: 338; Activity [8]: 314.9; Activity [9]: 300.9; Activity [10]: 877; Activity [11]: 602.3
CCCOc1nc2c(c(=O)n(C)c(=O)n2C)n1CCCN1CCN(c2ccccc2OC)CC1 | 6.50 | 6.27 | 6.48 | –
Cn1c(=O)c2c([nH]c(=O)n2CCCN2CCN(c3ccccc3)CC2)n(C)c1=O | 5.38 | 6.64 | 4.86 | –
CCOc1nc2c(c(=O)n(C)c(=O)n2C)n1CCCCN1CCc2ccccc2C1 | 6.37 | 5.71 | 7.08 | –
Cn1c(=O)c2c([nH]c(=O)n2CCCN2CCc3ccccc3C2)n(C)c1=O | 5.20 | 5.10 | 4.78 | –
CCCOc1nc2c(c(=O)n(C)c(=O)n2C)n1CCCCN1CCc2ccccc2C1 | 6.48 | 6.04 | 7.24 | –
CCCOc1nc2c(c(=O)n(C)c(=O)n2C)n1CCCCN1CCN(c2ccccc2)CC1 | 6.89 | 7.24 | 6.17 | –

Reference: ChEMBL document CHEMBL1143707, “7-Arylpiperazinylalkyl and 7-tetrahydroisoquinolinylalkyl derivatives of 8-alkoxy-purine-2,6-dione and some of their purine-2,6,8-trione analogs as 5-HT(1A), 5-HT(2A), and 5-HT(7) serotonin receptor ligands” (Bioorg Med Chem, 2007)
